The source made the active and inactive calls. No cut-off for these calls is given here.
Assays:
[1] = target: T1, Retinoic acid receptor beta (Homo sapiens) (UniProt P10826); assay: Inhibition of RAR-beta (unknown origin) assessed as change in DNA methylation
T1 sequence (whole entry): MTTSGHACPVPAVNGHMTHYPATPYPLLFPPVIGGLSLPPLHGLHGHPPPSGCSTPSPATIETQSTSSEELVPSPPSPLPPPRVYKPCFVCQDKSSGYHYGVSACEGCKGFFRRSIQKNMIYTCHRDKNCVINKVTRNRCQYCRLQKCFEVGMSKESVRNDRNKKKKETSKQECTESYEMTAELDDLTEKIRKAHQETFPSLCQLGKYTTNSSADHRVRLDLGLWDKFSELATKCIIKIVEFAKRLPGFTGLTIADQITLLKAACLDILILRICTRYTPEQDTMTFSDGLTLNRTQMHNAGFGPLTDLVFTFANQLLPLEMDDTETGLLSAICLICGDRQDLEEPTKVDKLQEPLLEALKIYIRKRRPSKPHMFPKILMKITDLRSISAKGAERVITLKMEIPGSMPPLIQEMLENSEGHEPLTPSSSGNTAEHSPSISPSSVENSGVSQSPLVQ
Procedure, shortened: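 DNA methylation changes assessed by specific PCR for RARb.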

[2] = target: T2, Histone deacetylase (Homo sapiens) (UniProt Q13547+O15379+Q9UBN7+Q92769+Q9UQL6+Q8WUI4+Q9BY41+Q96DB2+P56524+Q9UKV0+Q969S8); assay: Inhibition of HDAC in human HeLa cell extract at 100 uM after 15 mins by fluorescence assay; format: protein assay
[3] = Cytotoxicity against human HepG2 cells assessed as cell viability at 15 uM after 72 hrs by Celltitre-glo assay; format: cell-based; settings: read-out: Activity
[4] = target: T3, NAD-dependent protein deacetylase sirtuin-2 (Homo sapiens) (UniProt Q8IXJ6); assay: Modulation of sirtuin 2 (unknown origin) by thermal shift assay
T3 sequence (whole entry): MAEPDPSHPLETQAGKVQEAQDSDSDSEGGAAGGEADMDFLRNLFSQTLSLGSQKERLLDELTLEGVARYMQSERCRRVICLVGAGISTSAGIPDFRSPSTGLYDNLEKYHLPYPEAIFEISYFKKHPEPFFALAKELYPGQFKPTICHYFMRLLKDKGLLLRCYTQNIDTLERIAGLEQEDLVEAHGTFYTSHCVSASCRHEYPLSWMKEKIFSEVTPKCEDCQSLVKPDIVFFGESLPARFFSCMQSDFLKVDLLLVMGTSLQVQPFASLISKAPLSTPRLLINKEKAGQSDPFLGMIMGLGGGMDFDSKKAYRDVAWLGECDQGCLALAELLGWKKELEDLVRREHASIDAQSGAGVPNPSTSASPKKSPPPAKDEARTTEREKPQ
Procedure, shortened: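 Sirtuin 2 modulation tested by thermal shift assay.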

[5] = Cytotoxicity against human MCF7 cells assessed as cell viability at 15 uM after 72 hrs by Celltitre-glo assay; format: cell-based; settings: read-out: Activity
[6] = Cytotoxicity against human MeT-5A cells after 16 hrs by luciferase reporter gene assay; format: cell-based
[7] = target: T2, Histone deacetylase (Homo sapiens); assay: Inhibition of HDAC in human MeT-5A cells assessed as hisone H3 acetylation after 16 hrs by BRET assay; format: cell-based
Procedure, shortened: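 MeT-5A cells transfected with phRluc-C1-BrD and pEYFP-C1 histone H3, then exposed 16 h to increasing doses; BRET signal read as measure of histone H3 acetylation (rise in signal = more acetylation). SAHA used as positive control. Means ± SEM of three independent experiments.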

[8] = target: Histone deacetylase 1 (Homo sapiens, UniProt Q13547); assay: Inhibition of HDAC1 (unknown origin) after 15 mins by fluorescence assay
[9] = target: T4, Protein deacetylase HDAC6 (Homo sapiens, UniProt Q9UBN7); assay: Inhibition of HDAC6 (unknown origin) after 15 mins by fluorescence assay
T4 sequence (Q9UBN7 whole entry): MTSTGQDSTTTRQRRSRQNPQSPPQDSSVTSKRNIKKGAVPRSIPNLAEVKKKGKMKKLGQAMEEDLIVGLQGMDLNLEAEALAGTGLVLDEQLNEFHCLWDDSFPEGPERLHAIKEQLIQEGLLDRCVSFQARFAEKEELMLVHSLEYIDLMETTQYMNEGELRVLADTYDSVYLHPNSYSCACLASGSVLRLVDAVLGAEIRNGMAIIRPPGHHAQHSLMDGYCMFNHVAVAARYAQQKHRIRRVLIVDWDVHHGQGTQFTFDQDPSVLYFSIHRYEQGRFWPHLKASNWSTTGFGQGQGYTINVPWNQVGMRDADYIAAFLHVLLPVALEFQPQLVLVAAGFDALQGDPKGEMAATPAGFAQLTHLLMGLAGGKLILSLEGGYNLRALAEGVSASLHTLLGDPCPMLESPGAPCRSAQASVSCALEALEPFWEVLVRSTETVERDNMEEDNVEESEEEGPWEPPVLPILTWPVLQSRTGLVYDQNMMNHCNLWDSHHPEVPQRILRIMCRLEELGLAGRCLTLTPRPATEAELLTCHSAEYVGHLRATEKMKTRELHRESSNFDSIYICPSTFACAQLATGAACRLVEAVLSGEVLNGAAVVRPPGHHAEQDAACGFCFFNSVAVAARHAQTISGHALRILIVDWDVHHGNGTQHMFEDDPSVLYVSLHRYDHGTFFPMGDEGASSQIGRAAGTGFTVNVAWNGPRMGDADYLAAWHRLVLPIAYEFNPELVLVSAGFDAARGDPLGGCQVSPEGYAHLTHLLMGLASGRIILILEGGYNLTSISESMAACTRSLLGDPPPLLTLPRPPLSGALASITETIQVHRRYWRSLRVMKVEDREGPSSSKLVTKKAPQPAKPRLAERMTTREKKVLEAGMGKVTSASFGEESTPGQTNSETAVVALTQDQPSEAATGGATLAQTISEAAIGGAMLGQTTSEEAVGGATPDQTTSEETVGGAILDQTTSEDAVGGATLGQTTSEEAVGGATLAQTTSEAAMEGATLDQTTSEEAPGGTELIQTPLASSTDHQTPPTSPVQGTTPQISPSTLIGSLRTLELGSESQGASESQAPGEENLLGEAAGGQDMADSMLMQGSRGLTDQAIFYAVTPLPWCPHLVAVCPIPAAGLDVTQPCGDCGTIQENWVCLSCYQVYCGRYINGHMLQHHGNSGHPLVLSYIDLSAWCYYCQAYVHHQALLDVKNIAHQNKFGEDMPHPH

[10] = target: Histone deacetylase; assay: Inhibition of HDAC in human HeLa cell extract after 15 mins by fluorescence assay; format: protein assay
[11] = target: Histone deacetylase 2 (Homo sapiens, UniProt Q92769); assay: Inhibition of HDAC2 (unknown origin) after 15 mins by fluorescence assay
Histone deacetylase 2, sequence (Q92769 whole entry): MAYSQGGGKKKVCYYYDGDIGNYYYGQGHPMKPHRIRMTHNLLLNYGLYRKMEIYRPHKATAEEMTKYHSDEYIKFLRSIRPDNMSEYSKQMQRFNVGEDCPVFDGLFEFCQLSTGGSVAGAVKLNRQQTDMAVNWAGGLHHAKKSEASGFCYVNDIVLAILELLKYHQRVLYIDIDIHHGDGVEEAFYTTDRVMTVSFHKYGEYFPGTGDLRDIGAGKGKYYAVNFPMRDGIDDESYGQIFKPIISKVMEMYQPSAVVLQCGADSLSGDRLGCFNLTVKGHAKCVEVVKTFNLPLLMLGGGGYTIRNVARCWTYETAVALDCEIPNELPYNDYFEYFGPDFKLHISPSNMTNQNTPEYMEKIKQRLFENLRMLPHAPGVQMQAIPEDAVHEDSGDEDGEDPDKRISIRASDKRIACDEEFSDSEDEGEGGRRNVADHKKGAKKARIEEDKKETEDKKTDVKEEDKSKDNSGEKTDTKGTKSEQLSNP

Histone deacetylase 1, sequence (Q13547 whole entry): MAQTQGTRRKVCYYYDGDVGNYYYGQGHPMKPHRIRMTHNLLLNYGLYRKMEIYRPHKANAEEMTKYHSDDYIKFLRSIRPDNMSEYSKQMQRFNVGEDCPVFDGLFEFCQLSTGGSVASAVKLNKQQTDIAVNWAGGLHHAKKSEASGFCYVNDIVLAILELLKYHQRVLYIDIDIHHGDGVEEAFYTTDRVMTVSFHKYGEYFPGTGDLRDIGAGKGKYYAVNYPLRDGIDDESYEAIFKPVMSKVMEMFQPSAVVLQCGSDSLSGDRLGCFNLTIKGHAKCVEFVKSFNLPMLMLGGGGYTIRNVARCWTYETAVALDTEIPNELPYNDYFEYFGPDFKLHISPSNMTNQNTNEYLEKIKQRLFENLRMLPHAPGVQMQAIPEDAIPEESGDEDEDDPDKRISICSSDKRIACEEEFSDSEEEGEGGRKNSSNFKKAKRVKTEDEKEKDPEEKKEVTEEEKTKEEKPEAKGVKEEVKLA

Row | inhibition [1] | inhibition [2] [%] | inhibition [4] | inhibition [7] | IC50 [8] [µM] | IC50 [9] [µM] | IC50 [10] [µM] | IC50 [11] [µM] | SMILES | viability at 72 h, 15 µM [3] [%] | viability at 72 h, 15 µM [5] [%] | Activity [6]
1 | inactive | 12 | inactive |  |  |  |  |  | COc1cccc(/C=C2\Oc3ccccc3C2=O)c1OC | 104 | 94 | 
2 | inactive | 7 | inactive |  |  |  |  |  | COc1cc(OC)c2c(c1)O/C(=C\c1ccccc1OC)C2=O | 104 | 89 | 
3 | inactive | 20 | inactive |  |  |  |  |  | COc1ccc(/C=C2\Oc3cc(OC)cc(OC)c3C2=O)cc1 [4,4',6-TRIMETHOXY-AURONE] | 119 | 10 | 
4 | inactive | 30 | inactive |  |  |  |  |  | O=C(O)c1ccc(/C=C2\Oc3ccc(Cl)cc3C2=O)cc1 | 86 | 109 | 
5 | inactive | 14 | inactive | Dose-dependent effect |  |  |  |  | COc1ccc(/C=C2\Oc3ccc(Br)cc3C2=O)cc1OC | 93 | 108 | Dose-dependent effect
6 | inactive | 51 | inactive | Dose-dependent effect |  |  | 71 |  | COc1ccc(/C=C2\Oc3ccccc3C2=O)cc1OC [3',4'-DIMETHOXY-AURONE] | 114 | 91 | Dose-dependent effect
7 | inactive | 1 | inactive |  |  |  |  |  | COc1cccc(/C=C2\Oc3ccccc3C2=O)c1 [3'-METHOXY-AURONE] | 101 | 89 | 
8 | inactive | 46 | inactive |  |  |  |  |  | COc1cc(OC)c2c(c1)O/C(=C\c1ccccc1Cl)C2=O | 80 | 72 | 
9 | inactive | 6 | inactive |  |  |  |  |  | COc1cccc(/C=C2\Oc3ccc(Cl)cc3C2=O)c1OC | 99 | 115 | 
10 | inactive | 7 | inactive |  |  |  |  |  | COc1ccccc1/C=C1\Oc2ccccc2C1=O [(Z)-2'-METHOXYAURONE] | 103 | 88 | 

Continued, compound first:

Row | SMILES | inhibition [1] | inhibition [2] [%] | inhibition [4] | inhibition [7] | IC50 [8] [µM] | IC50 [9] [µM] | IC50 [10] [µM] | IC50 [11] [µM] | viability at 72 h, 15 µM [3] [%] | viability at 72 h, 15 µM [5] [%] | Activity [6]
11 | O=C(O)c1ccc(/C=C2\Oc3ccccc3C2=O)cc1 | inactive | 28 | inactive |  |  |  |  |  | 73 | 105 | 
12 | O=C1/C(=C/c2ccc(O)c(O)c2)Oc2cc(O)cc(O)c21 [AUREUSIDIN] | inactive | 100 | inactive | Dose-dependent effect | 38 | 48.5 | 18.5 | 38.9 | 116 | 102 | Dose-dependent effect
13 | COc1ccc(/C=C2\Oc3ccccc3C2=O)cc1 [4'-METHOXY-AURONE] | inactive | 23 | inactive |  |  |  |  |  | 65 | 88 | 
14 | O=C(/C=C/c1ccc(Cl)cc1)c1ccccc1O | inactive | 0 | inactive |  |  |  |  |  | 62 | 90 | 
15 | O=C1/C(=C/c2ccc(Cl)cc2)Oc2ccccc21 | inactive | 13 | inactive |  |  |  |  |  | 110 | 85 | 
16 | Cc1ccc(/C=C2\Oc3ccccc3C2=O)cc1 | inactive | 5 | inactive |  |  |  |  |  | 35 | 86 | 
17 | O=C1/C(=C/c2cccc(O)c2O)Oc2ccccc21 | inactive | 98 | inactive | Dose-dependent effect | 21 | 26.9 | 18.6 | 16.4 | 113 | 109 | Dose-dependent effect
18 | O=C1/C(=C/c2ccc(O)cc2)Oc2ccccc21 | inactive | 100 | inactive | Dose-dependent effect | 129 | 136 | 12.6 | 100 | 100 | 79 | Dose-dependent effect
19 | COc1cc(OC)c2c(c1)O/C(=C\c1ccccc1)C2=O | inactive | 27 | inactive |  |  |  |  |  | 9 | 73 | 
20 | O=C1/C(=C/c2ccc(O)c(O)c2)Oc2ccccc21 | inactive | 100 | inactive | Dose-dependent effect | 11.4 | 26.9 | 8.2 | 5.1 | 114 | 95 | Dose-dependent effect
21 | Cc1ccc(/C=C/C(=O)c2ccccc2O)cc1 | inactive | 0 | inactive |  |  |  |  |  | 120 | 96 | 
22 | COCOc1cc(OCOC)c2c(c1)O/C(=C\c1ccc(OCOC)c(OCOC)c1)C2=O | inactive | 75 | inactive |  |  |  | 40 |  | 7 | 21 | 
